# Experimental data reported in ChEMBL document CHEMBL2429829, “Inhibitors of the aminoglycoside 6'-N-acetyltransferase type Ib [AAC(6')-Ib] identified by in silico molecular docking” (Bioorg Med Chem Lett, 2013).
# Columns and labels:
# [1] = Inhibition of aminoglycoside 6'-N-acetyltransferase Ib (unknown origin)-mediated acetylation expressed in Escherichia coli using kanamycin A and acetyl CoA as substrate at 100 uM preincubated for 10 mins followed by enzyme addition by spectrophotometric analysis relative to control
# How it was run: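 Enzyme: thioredoxin-fused AAC(6′)-Ib, arabinose-induced in E. coli, partially purified by DEAE ion exchange. Reaction: 20 mM Tris pH 7.5, 0.2 mM DTNB, 50 μM acetyl CoA, 18 μM kanamycin A, compound at 100 μM in 10% DMSO. Mix held 10 min at room temperature before enzyme added. CoA–SH release read at 412 nm. Percent inhibition from initial velocities versus no-compound reactions; mean of three experiments.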
# [2] = Inhibition of aminoglycoside 6'-N-acetyltransferase Ib (unknown origin)-mediated acetylation expressed in Escherichia coli using 3 to 18 uM kanamycin A and 100 uM acetyl CoA as substrate preincubated for 10 mins followed by enzyme addition by spectrophotometric analysis
# How it was run: (§1)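 Enzyme partially purified on DEAE from arabinose-induced E. coli, in 20 mM Tris pH 7.5 with 0.2 mM DTNB and 10% DMSO. Inhibitor at a range of concentrations, kanamycin A 3–18 μM, acetyl CoA 100 μM. 10 min room-temperature preincubation before enzyme. CoA-SH release read at 412 nm. Ki from initial velocities by nonlinear regression, in triplicate.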
# [3] = Inhibition of aminoglycoside 6'-N-acetyltransferase Ib (unknown origin)-mediated acetylation expressed in Escherichia coli using 5 to 72 uM acetyl CoA and 25 uM kanamycin A as substrate preincubated for 10 mins followed by enzyme addition by spectrophotometric analysis
# How it was run: as §1, with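 “concentrations, acetyl CoA 5–72 μM,” for “concentrations,”, “25” for “3–18 μM, acetyl CoA 100”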
Structure (SMILES),inhibition [1],Ki [2],Ki [3]
O=c1[nH]c(-c2cccc(OCc3ccccc3)c2)nc2sc3c(c12)CCCC3,0%,,
Cc1ccc(-c2csc(NC(=S)NC(=O)c3ccccc3Br)n2)cc1,0%,,
Cc1ccc(S(=O)(=O)Nc2cc3c(c4ccccc24)O[C@]2(C3)N(C)c3ccccc3C2(C)C)c(C)c1,0%,,
Cc1ccc2nc(C)cc(C(=O)OCC(=O)c3ccc(-c4ccccc4)cc3)c2c1,0%,,
O=C(/C=C/c1cccc2ccccc12)N1CCN(CCN2C(=O)c3cccc4cccc(c34)C2=O)CC1,0%,,
O=C1NC(=O)N(c2ccccc2)C(=O)/C1=C/c1cc(Cl)ccc1OCc1ccc(C(=O)O)cc1,0%,,
Cc1ccc(C(=O)O)cc1NC(=S)NC(=O)c1cccc2c(Br)cccc12,0%,,
O=C(c1cc(-c2ccc3c(c2)OCO3)nc2ccccc12)N1CCN(c2ccccc2F)CC1,0%,,
CC(C)(NC(=O)CCn1ccc(=O)[nH]c1=O)c1cccc2ccccc12,0%,,
COC(=O)c1ccc(N2C(=O)NC(=O)/C(=C\c3ccccc3OCc3ccc(C(=O)O)cc3)C2=O)cc1,0%,,
Cc1ccc(N2C(=O)NC(=O)/C(=C\c3ccccc3OCc3ccc(C(=O)O)cc3)C2=O)cc1C,27%,155 µM,297 µM
Cc1ccccc1Nc1nnc(-c2ccc(C(=O)NCCO)cc2)c2ccccc12,0%,,
Cc1cc(C)c2nc(Nc3nc(C)cc(-c4ccccc4)n3)nc(C)c2c1,0%,,
CC[C@H](C1=NN2C(=N)/C(=C\c3ccc(-c4cccc(C(=O)O)c4)o3)C(=O)N=C2S1)c1ccccc1,0%,,
O=C(O)c1ccc2c(c1Nc1cccc3c1C(=O)c1ccccc1C3=O)C(=O)c1ccccc1C2=O,0%,,
Cc1cccc(C)c1NC(=O)C(Cc1c[nH]c2ccccc12)NC(=O)Oc1ccccc1 (configuration not stated),0%,,
COc1cc(/C=C2\C(=O)NC(=S)N(c3ccccc3)C2=O)ccc1OCc1ccc(C(=O)O)cc1,0%,,
Cc1cccc(C)c1NC(=O)COc1ccc2c3c(c(=O)oc2c1)CCCCC3,0%,,
Brc1ccc2nc(Nc3cccc4ccccc34)nc(-c3ccccc3)c2c1,0%,,
O=C1NCCN(Cc2cccc(F)c2F)[C@H]1CC(=O)N1CCc2c([nH]c3ccccc23)C1,0%,,
Cc1ccc(-c2cc(C(=O)NCc3ccc(S(N)(=O)=O)cc3)c3ccccc3n2)cc1C,0%,,

Structure (SMILES),inhibition [1],Ki [2],Ki [3]
Cc1ccc(-c2nnn(CC(=O)Nc3ccc4c(c3)OCCO4)n2)cc1,0%,,
O=C(Nc1nccs1)c1cccc(N2C(=O)c3cccc4c([N+](=O)[O-])ccc(c34)C2=O)c1,0%,,
O=C1NC(=O)N(c2ccccc2)C(=O)/C1=C\c1ccco1,65%,15 µM,16 µM
Cc1ccnc(Nc2nc(-c3ccc4ccccc4c3)cs2)c1,0%,,
CCc1ccc(N2C(=O)NC(=O)/C(=C\c3ccccc3OCc3ccc(C(=O)O)cc3)C2=O)cc1,30%,139 µM,181 µM
CCc1cc(Br)ccc1N1C(=O)[C@H]2C3c4ccccc4C(c4ccccc43)[C@@H]2C1=O,0%,,
O=C(Nc1ccc2c(c1)C(=O)c1ccccc1C2=O)c1cccc([N+](=O)[O-])c1,0%,,
Cc1c(C(=O)Nc2ccc3c(c2)Cc2ccccc2-3)cccc1[N+](=O)[O-],0%,,
Cc1ccc2nc(-c3ccc(Cl)c(NC(=S)NC(=O)c4ccccc4C)c3)oc2c1,0%,,
O=C(NC(=S)Nc1nc(-c2cccc3ccccc23)cs1)c1ccc2c(c1)OCCO2,0%,,
Cc1ccc2nc(N3C(=O)c4cccc5cccc(c45)C3=O)sc2c1,0%,,
O=C1NC(=O)N(c2ccc3c(c2)OCO3)C(=O)/C1=C/c1ccc(-c2ccc(F)cc2)o1,0%,,
Cc1ccc2c(c1)CCCN2C(=O)c1cc(-c2ccc3c(c2)OCO3)nc2ccccc12,10%,,
O=C(c1ccc2nc(C3CC3)oc2c1)N1CCC(CCc2ccccc2)CC1,0%,,
Cc1ccc(S(=O)(=O)Nc2c3ccccc3c(O)c3c4c(oc23)CC(C)(C)CC4=O)cc1,0%,,
O=C1NC(=O)N(c2ccc(F)cc2)C(=O)/C1=C/c1cc(Cl)ccc1OCc1ccc(C(=O)O)cc1,0%,,
CN1C(=O)c2ccc(NC(=O)[C@H]3CC(=O)N(c4ccccc4)C3)cc2C1=O,0%,,
O=C(NCc1ccc(-c2nc3ccccc3o2)cc1)c1cccc(-c2cc3ccccc3oc2=O)c1,0%,,
c1ccc2oc(-c3nn4c(-c5ccncc5)nnc4s3)cc2c1,0%,,
O=C(c1cc(-c2ccccc2Cl)nc2ccccc12)N1CCN(Cc2ccc3c(c2)OCO3)CC1,0%,,
O=C1C(=Cc2ccc(-c3ccccc3[N+](=O)[O-])o2)C(=O)N(c2ccccc2)C(=S)N1c1ccccc1,0%,,

Structure (SMILES),inhibition [1],Ki [2],Ki [3]
O=C(c1ccc(N2CCCCC2)cc1)N1CCC2c3ccccc3NC2[C@@H]1c1ccccn1 (some centres not stated),0%,,
O=C(OCc1ccc(S(=O)(=O)c2ccccc2)cc1)c1ccc2c(c1)-c1ccccc1C2=O,0%,,
O=C1c2cccc3cccc(c23)C(=O)N1CCCc1nc2sc3c(c2c(=O)[nH]1)CCCC3,0%,,
O=C1C(=Cc2ccco2)C(=O)N(c2ccccc2)C(=S)N1c1ccccc1,0%,,
Cc1nc(N/N=C/c2ccc(OC(=O)c3cccnc3)cc2)c2c3c(sc2n1)CCCC3,0%,,
Cc1ccc(N2C(=O)C[C@@H](N3CCN(c4nc5ccccc5s4)CC3)C2=O)c(C)c1,0%,,
S=C(N/N=C1/CCCc2c1[nH]c1ccc(C3CCCCC3)cc21)Nc1ccccc1,0%,,
COc1ccc(F)cc1C(=O)C1CCCN(C(=O)c2ccc(Cn3cnnn3)cc2)C1 (configuration not stated),0%,,
Cn1c(COc2nnc(-c3ccccc3)c3ccccc23)nc2ccccc21,0%,,
O=C1C(=Cc2ccc(-c3ccc(Cl)cc3[N+](=O)[O-])o2)C(=O)N(c2ccccc2)C(=S)N1c1ccccc1,0%,,
O=C(CSc1nc2ccccc2c(=O)n1Cc1ccccc1)c1cc2ccccc2o1,0%,,
CC(C)(C)NC(=O)c1cccc(NC(=O)c2ccc3c(c2)C(=O)N(Cc2ccncc2)C3=O)c1,0%,,
O=C(NC(=S)Nc1ccc2c3c(oc2c1)CCCC3)c1ccc2c(c1)OCO2,0%,,
O=C1[C@@H]2[C@H](C(=O)N1/N=C/c1ccccc1OCc1ccc(Cl)cc1)[C@@H]1C=C[C@H]2C1,12%,,
Cc1ccc(N2C(=O)NC(=O)/C(=C\c3ccc(-c4ccccc4C(=O)O)o3)C2=O)cc1,0%,,
O=c1oc2ccc(Br)cc2cc1C1=Nn2c(nc3ccccc3c2=O)SC1,0%,,
Cc1nn(Cc2ccc(F)cc2)c(C)c1NC(=O)c1cc(-c2ccc(F)cc2)on1,0%,,
Cc1ncc(CNC2CCCc3nc(-c4ccccc4)ncc32)n1C (configuration not stated),0%,,
O=C(c1cccc([N+](=O)[O-])c1)c1ccc2c(c1)C(=O)N(c1cccc(-c3nc4ccccc4o3)c1)C2=O,0%,,
O=C(c1ccc2c3c(cccc13)CC2)[C@H]1CCCN(C(=O)c2cn3ccccc3n2)C1,0%,,
O=C1C[C@H](c2ccc3cccc(O)c3n2)c2ccc(N3CCOC3=O)cc2N1,0%,,

Structure (SMILES),inhibition [1],Ki [2],Ki [3]
Cc1c(O)cccc1C(=O)N1CCC[C@@H]1c1nc(-c2ccccc2)no1,0%,,
O=C(CSc1nnnn1-c1ccccc1)Nc1ccc(-c2ccc([N+](=O)[O-])cc2)cc1,0%,,
O=C(Nc1ccccc1N1CCCCC1)c1cccc(-c2cc3ccccc3oc2=O)c1,0%,,
CCc1ccc(-c2nc3ccccc3c(C(=O)Nc3ccc(C(=O)N4CCCC4)cc3)c2C)cc1,0%,,
O=C(Nc1ccccc1)c1ccccc1/N=C/c1ccc(/C=N/c2ccccc2C(=O)Nc2ccccc2)cc1,0%,,
O=C1C(=Cc2ccco2)C(=O)N(c2ccccc2)C(=O)N1c1ccccc1,0%,,
Cn1c(SCC(=O)Nc2cccc3ccccc23)nnc1-c1ccc(F)cc1,0%,,
O=C1C(=Cc2ccc(-c3ccccc3Cl)o2)C(=O)N(c2ccccc2)C(=S)N1c1ccccc1,0%,,
Cc1ccc(NC(=O)c2ccccc2N2C(=O)[C@@H]3[C@@H]4C=C[C@@H]([C@H]5C[C@@H]45)[C@@H]3C2=O)cc1C,0%,,
O=C(NC1CCCc2c1cnn2-c1ccccc1F)c1ccc(-n2ccnc2)cc1 (configuration not stated),15%,,
Cc1ccc2nc(NC(=S)NC(=O)c3oc4ccccc4c3C)sc2c1,0%,,
O=C1NC(=S)N(c2ccccc2)C(=O)/C1=C/c1ccc(OCc2ccccc2)cc1,0%,,
O=C(Nc1ccc(Oc2cccnc2)cc1)[C@@H]1CCCCN1Cc1ccc2c(c1)CCO2,0%,,
COc1cccc(Nc2nc(C3(C)CC4(CC(C)OC4=O)C(=O)O3)cs2)c1 (configuration not stated),0%,,
N#Cc1cccc(Oc2ccc(-c3nc4ccccc4nc3-c3ccccc3)cc2)c1C#N,0%,,
NC(=O)c1c(NC(=O)c2cc(-c3ccc4c(c3)OCO4)nc3ccccc23)sc2c1CCCCCC2,0%,,
Cc1ccc(C(=O)COc2cccc(N3C(=O)[C@@H]4[C@H]5CC[C@H](C5)[C@@H]4C3=O)c2)cc1C,0%,,
Cc1ccc(NC(=O)COc2ccc3c4c(c(=O)oc3c2)CCCCC4)cc1,0%,,
